Experimental data taken from ChEMBL document CHEMBL5653622 (Oncotarget, 2016).
Activity calls are given as the source filed them. No cut-off for these calls is given here.

Assays:
[1] = target: T1, Dual specificity protein kinase CLK2 (Homo sapiens, UniProt P49760); assay: Inhibition of human CLK2 by FRET based Z-LYTE kinase assay
Target sequence in this assay (P49760 whole entry): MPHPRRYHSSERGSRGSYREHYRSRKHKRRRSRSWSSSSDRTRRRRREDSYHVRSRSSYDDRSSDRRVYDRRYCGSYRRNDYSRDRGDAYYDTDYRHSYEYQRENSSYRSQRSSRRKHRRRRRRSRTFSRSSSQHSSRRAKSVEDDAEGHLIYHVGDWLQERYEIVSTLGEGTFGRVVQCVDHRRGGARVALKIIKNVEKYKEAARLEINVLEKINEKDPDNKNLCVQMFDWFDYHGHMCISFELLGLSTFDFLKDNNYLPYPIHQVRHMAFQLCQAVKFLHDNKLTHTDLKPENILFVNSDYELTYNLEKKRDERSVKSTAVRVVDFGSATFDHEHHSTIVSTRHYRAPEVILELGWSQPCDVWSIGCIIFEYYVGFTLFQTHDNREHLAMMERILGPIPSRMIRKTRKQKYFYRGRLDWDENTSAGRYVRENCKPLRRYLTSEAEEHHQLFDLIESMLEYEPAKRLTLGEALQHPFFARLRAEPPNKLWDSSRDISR

[2] = target: Cyclin-dependent kinase 1 (Homo sapiens) (UniProt P06493); assay: Inhibition of human CDK1 by DELFIA assay
[3] = target: Casein kinase 2 (Homo sapiens) (UniProt P67870+P68400+P19784+Q8NEV1); assay: Inhibition of human CK2 assessed as remaining activity at 10 uM in presence of ATP by radiometric kinase assay relative to control; format: protein assay
Mus musculus = assay: In vivo inhibition of CHK1 in CRTac:Ncr-Fox1 mouse xenografted with human HT-29 cells assessed as reduction of phosphorylation of CDK1 on Y15 at 100 mg/kg, po administered for 24 hrs by Western blotting analysis; format: functional, organism-based
In short: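 HT29 s.c. xenografts in female athymic nude mice. Single gemcitabine dose 100mg/kg i.v. on day 0, then one inhibitor dose 50 or 100mg/kg p.o. (DPTW vehicle) 24h later. Tumors taken 24h after the last dose, western blotted, and signals quantified by normalizing to GAPDH.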

[4] = target: MAP kinase-activated protein kinase 2 (Homo sapiens) (UniProt P49137); assay: Inhibition of human MAPKAP-K2 assessed as remaining activity at 10 uM in presence of ATP by radiometric kinase assay relative to control
[5] = target: Protein kinase C gamma type (Homo sapiens) (UniProt P05129); assay: Inhibition of human PKC gamma assessed as remaining activity at 10 uM in presence of ATP by radiometric kinase assay relative to control
[6] = target: Mitogen-activated protein kinase 3 (Homo sapiens) (UniProt P27361); assay: Inhibition of human ERK1 assessed as remaining activity at 10 uM in presence of ATP by radiometric kinase assay relative to control
[7] = target: Ribosomal protein S6 kinase alpha-3 (Homo sapiens, UniProt P51812); assay: Inhibition of human RSK2 assessed as remaining activity at 10 uM in presence of ATP by radiometric kinase assay relative to control
[8] = target: Glycogen synthase kinase-3 beta (Homo sapiens) (UniProt P49841); assay: Inhibition of human GSK3b assessed as remaining activity at 10 uM in presence of ATP by radiometric kinase assay relative to control
[9] = target: Mitogen-activated protein kinase kinase kinase 5 (Homo sapiens) (UniProt Q99683); assay: Inhibition of human ASK1 assessed as remaining activity at 10 uM in presence of ATP by radiometric kinase assay relative to control
[10] = Toxicity in Emu-Myc driven transgenic mouse transplant model of B-cell lymphoma assessed as increase in weight of spleen at 150 mg/kg, po administered for 9 days; format: organism-based; conditions: in vivo, 216 h, time 9 day
[11] = target: Phosphorylase b kinase gamma catalytic chain, skeletal muscle/heart isoform (Homo sapiens, UniProt Q16816); assay: Inhibition of PHKG1 (unknown origin) by FRET based Z-LYTE kinase assay
SW-620 = assay: Induction of apoptosis in human SW620 cells assessed as increased in cleaved PARP in presence of SN38 by Western blotting analysis; format: functional, cell-based
[12] = target: MAP/microtubule affinity-regulating kinase 4 (Homo sapiens) (UniProt Q96L34); assay: Inhibition of human MARK4 assessed as remaining activity at 10 uM in presence of ATP by radiometric kinase assay relative to control
[13] = target: Tyrosine-protein kinase ZAP-70 (Homo sapiens) (UniProt P43403); assay: Inhibition of human ZAP70 assessed as remaining activity at 10 uM in presence of ATP by radiometric kinase assay relative to control
[14] = target: Calcium/calmodulin-dependent protein kinase type 1 (Homo sapiens) (UniProt Q14012); assay: Inhibition of human CAMK1 assessed as remaining activity at 10 uM in presence of ATP by radiometric kinase assay relative to control
[15] = target: Serine/threonine-protein kinase PAK 5 (Homo sapiens) (UniProt Q9P286); assay: Inhibition of human PAK5 assessed as remaining activity at 10 uM in presence of ATP by radiometric kinase assay relative to control
[16] = target: Mitogen-activated protein kinase 15 (Homo sapiens, UniProt Q8TD08); assay: Inhibition of human ERK8 in presence of ATP by radiometric kinase assay
[17] = Cmax in BALB/C mouse plasma at 10 mg/kg, iv by LC/MS-MS analysis; format: ADME, organism-based
In short: (§1)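 Female BALB/c mice received a single 10mg/kg bolus i.v. or p.o. Plasma (and spleen homogenate) extracted with methanol containing internal standards. Concentrations were measured by LC/MS-MS and PK parameters calculated with modelling software.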

[18] = target: Serine/threonine-protein kinase pim-1 (Homo sapiens) (UniProt P11309); assay: Inhibition of human PIM1 assessed as remaining activity at 10 uM in presence of ATP by radiometric kinase assay relative to control
[19] = Toxicity in Emu-Myc driven transgenic mouse transplant model of B-cell lymphoma assessed as reduction in weight of kidney at 150 mg/kg, po administered for 9 days; format: organism-based; conditions: in vivo, 216 h, time 9 day
[20] = Toxicity in CRTac:Ncr-Fox1 mouse xenografted with human HT-29 cells assessed as body weight at 150 mg/kg, po administered for 10 days in presence of irinotecan relative to control; format: organism-based; conditions: in vivo, 240 h, time 10 day
[21] = target: Serine/threonine-protein kinase PAK 4 (Homo sapiens) (UniProt O96013); assay: Inhibition of human PAK4 assessed as remaining activity at 10 uM in presence of ATP by radiometric kinase assay relative to control
[22] = Cmax in BALB/C mouse plasma at 10 mg/kg, po by LC/MS-MS analysis; format: ADME, organism-based; in short: as §1
[23] = target: MAP kinase-activated protein kinase 3 (Homo sapiens) (UniProt Q16644); assay: Inhibition of human MAPKAP-K3 assessed as remaining activity at 10 uM in presence of ATP by radiometric kinase assay relative to control
[24] = Toxicity in Emu-Myc driven transgenic mouse transplant model of B-cell lymphoma assessed as reduction in weight of the mesenteric lymph nodes at 150 mg/kg, po administered for 9 days; format: organism-based; conditions: in vivo, 216 h, time 9 day
[25] = target: T1, Dual specificity protein kinase CLK2; assay: Inhibition of human CLK2 at 10 uM in presence of ATP by radiometric kinase assay relative to control
Target sequence in this assay (P49760 whole entry, looked up): as the sequence (P49760 whole entry) above

HT-29 = assay: Induction of cell cycle arrest in human HT-29 cells assessed as accumulation of cells at S phase at 0.5 uM incubated for 24 hrs by BrdU and PI staining based flow cytometry analysis; format: functional
In short: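 HT29 cells exposed for 24h, stained with bromodeoxyuridine and propidium iodide, and cell-cycle distribution measured by flow cytometry.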

[26] = target: Serine/threonine-protein kinase TAO1 (Homo sapiens) (UniProt Q7L7X3); assay: Inhibition of human TAO1 assessed as remaining activity at 10 uM in presence of ATP by radiometric kinase assay relative to control
[27] = Plasma protein binding in nude mouse at 10 uM; format: ADME, cell-free
[28] = Toxicity in Emu-Myc driven transgenic mouse transplant model of B-cell lymphoma assessed as reduction in weight of bone marrow at 150 mg/kg, po administered for 9 days; format: organism-based; conditions: in vivo, 216 h, time 9 day

Chain of Mitogen-activated protein kinase 15 (Q8TD08 whole entry): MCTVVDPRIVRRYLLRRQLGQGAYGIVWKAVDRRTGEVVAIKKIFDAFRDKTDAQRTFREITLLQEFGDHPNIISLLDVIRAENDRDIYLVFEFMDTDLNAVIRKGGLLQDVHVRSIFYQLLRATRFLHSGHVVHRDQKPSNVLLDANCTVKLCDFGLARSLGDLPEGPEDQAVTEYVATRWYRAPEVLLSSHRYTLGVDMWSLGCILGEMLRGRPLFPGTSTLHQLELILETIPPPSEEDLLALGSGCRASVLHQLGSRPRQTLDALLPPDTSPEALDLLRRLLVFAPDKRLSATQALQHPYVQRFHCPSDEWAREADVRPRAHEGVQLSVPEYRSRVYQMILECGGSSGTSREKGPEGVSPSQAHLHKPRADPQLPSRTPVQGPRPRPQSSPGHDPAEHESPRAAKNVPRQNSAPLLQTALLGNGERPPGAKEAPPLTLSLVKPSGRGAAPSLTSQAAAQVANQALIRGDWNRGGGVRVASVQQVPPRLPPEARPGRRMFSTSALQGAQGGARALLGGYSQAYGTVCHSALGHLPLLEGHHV
Chain of MAP kinase-activated protein kinase 3 (Homo sapiens) (Q16644 whole entry, looked up): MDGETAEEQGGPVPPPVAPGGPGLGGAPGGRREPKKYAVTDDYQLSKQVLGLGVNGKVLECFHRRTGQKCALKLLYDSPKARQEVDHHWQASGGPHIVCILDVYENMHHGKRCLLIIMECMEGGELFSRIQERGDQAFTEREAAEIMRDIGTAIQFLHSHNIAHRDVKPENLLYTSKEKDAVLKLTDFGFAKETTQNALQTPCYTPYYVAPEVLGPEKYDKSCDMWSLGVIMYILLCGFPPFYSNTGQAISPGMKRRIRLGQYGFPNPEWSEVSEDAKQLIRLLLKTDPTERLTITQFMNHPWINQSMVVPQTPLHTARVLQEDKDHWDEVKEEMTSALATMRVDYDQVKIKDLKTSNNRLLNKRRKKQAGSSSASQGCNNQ
Chain of Cyclin-dependent kinase 1 (Homo sapiens) (P06493 whole entry, looked up): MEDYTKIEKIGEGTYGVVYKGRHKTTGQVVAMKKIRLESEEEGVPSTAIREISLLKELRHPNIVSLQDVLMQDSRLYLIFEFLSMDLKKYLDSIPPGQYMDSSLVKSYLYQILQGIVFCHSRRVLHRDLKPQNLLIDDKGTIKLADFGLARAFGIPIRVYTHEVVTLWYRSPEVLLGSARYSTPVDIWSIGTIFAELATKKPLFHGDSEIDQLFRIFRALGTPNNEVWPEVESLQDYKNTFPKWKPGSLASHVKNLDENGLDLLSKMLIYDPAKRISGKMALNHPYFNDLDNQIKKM
Chain of Mitogen-activated protein kinase kinase kinase 5 (Homo sapiens) (Q99683 whole entry): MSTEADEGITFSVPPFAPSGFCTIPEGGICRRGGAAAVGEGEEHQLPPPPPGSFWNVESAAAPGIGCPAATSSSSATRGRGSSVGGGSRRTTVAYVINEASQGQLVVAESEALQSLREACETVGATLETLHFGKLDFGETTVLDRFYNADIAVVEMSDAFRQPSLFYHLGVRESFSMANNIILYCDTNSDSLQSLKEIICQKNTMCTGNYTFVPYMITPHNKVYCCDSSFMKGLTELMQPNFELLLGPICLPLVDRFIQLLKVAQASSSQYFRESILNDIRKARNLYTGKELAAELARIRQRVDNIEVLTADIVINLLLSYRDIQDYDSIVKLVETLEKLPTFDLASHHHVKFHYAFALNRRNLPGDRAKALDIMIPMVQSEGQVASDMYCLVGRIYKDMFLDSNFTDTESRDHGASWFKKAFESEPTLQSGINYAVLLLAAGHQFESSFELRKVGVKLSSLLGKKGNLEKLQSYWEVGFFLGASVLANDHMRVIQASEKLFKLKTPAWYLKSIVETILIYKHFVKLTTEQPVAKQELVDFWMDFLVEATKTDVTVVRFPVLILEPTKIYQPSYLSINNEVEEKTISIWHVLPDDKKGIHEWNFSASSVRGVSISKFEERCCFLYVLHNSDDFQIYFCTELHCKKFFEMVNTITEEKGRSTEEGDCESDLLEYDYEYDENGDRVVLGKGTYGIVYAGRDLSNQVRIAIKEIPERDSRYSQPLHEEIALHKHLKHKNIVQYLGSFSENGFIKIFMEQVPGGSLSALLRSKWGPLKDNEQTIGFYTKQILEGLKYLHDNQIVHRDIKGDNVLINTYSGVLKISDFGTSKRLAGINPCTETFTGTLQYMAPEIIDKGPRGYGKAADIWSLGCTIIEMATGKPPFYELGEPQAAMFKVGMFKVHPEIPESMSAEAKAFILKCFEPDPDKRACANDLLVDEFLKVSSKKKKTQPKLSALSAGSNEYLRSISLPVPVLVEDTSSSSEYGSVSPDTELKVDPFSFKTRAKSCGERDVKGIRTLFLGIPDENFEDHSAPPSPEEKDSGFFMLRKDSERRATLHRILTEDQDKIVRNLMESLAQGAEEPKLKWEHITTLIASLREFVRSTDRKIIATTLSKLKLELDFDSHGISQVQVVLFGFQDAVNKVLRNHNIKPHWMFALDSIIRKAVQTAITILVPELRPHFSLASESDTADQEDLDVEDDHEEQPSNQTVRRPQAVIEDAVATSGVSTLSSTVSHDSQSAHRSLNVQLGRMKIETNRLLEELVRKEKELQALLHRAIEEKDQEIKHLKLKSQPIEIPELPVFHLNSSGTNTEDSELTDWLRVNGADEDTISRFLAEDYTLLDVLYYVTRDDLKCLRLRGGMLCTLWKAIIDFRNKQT
Chain of Serine/threonine-protein kinase TAO1 (Homo sapiens) (Q7L7X3 whole entry): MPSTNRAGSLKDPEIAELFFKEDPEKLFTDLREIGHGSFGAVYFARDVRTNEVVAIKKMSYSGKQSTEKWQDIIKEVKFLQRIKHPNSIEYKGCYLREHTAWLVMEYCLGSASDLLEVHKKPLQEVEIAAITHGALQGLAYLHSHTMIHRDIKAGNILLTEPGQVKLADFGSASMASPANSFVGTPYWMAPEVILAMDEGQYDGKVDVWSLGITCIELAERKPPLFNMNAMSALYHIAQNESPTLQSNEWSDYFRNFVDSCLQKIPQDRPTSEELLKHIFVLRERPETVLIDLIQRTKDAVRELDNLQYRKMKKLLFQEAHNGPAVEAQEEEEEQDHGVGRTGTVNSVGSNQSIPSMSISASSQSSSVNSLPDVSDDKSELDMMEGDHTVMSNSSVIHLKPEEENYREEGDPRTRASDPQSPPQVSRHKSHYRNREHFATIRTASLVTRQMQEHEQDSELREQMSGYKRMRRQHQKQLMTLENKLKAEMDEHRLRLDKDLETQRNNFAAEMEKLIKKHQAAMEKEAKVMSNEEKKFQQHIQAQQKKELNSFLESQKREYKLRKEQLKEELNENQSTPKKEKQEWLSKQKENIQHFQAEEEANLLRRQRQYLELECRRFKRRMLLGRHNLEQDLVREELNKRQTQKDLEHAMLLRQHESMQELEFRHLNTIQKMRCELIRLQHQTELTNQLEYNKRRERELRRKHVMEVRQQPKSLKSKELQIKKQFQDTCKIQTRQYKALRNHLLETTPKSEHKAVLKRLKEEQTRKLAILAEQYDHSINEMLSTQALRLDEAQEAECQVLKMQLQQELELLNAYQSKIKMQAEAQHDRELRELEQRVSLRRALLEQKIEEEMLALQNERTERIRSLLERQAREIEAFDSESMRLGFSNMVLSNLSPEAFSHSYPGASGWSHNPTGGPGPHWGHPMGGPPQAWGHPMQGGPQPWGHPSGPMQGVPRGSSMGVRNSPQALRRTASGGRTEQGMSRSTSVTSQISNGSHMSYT
Chain of Tyrosine-protein kinase ZAP-70 (Homo sapiens) (P43403 whole entry): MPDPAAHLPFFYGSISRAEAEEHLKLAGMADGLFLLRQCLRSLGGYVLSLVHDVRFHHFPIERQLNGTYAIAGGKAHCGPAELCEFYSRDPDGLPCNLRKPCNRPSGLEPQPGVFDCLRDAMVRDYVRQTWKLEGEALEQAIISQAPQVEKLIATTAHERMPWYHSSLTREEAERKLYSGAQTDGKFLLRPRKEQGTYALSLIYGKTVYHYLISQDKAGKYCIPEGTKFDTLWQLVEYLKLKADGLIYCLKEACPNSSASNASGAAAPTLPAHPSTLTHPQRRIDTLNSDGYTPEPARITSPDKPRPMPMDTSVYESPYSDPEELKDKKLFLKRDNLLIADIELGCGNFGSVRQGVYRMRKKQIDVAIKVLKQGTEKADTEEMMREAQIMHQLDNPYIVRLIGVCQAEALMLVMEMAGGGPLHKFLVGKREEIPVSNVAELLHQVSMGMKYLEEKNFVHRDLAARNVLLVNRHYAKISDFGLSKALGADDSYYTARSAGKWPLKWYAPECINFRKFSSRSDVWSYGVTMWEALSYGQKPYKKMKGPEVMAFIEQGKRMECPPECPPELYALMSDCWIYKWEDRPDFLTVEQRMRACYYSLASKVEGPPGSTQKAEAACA

N#Cc1cnc(Nc2cc(NC[C@H]3CNCCO3)c(C(F)(F)F)cn2)cn1 [SRA-737]
IC50 [1]: 1.37 µM | IC50 [2]: 2.44 µM | Activity [3]: 81% | Activity (Mus musculus): Active | Activity [4]: 94% | Activity [5]: 87% | Activity [6]: 75% | Activity [7]: 19% | Activity [8]: 47% | Activity [9]: 80% | Activity [10]: Toxic | IC50 [11]: 3.47 µM | Activity (SW-620): Active | Activity [12]: 39% | Activity [13]: 93% | Activity [14]: 69% | Activity [15]: 70% | IC50 [16]: 0.13 µM | Cmax [17]: 4000 nM | Activity [18]: 56% | Activity [19]: Toxic | Activity [20]: 98% | Activity [21]: 49% | Cmax [22]: 1620 nM | Activity [23]: 114% | Activity [24]: Toxic | inhibition [25]: 94% | Activity (HT-29): Active | Activity [26]: 54% | PPB [27]: 75.6% | Activity [28]: Toxic
